# Rows were chosen to be rich in hits. Some 3.8% of all compounds tested hit in one or more screens of this group.
# KCNQ1 pot – human KCNQ1 channel potentiation or activation. CHO-K1 KCNQ1, thallium flux FluxOR fluorescence; active compounds read high. B-score at 10 µM. 310,000 compounds, 0.35% hits. AID 2648;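 active = fluorescence ratio B-score, a plate-corrected score, at least three library SD, with initial intensity B-score within 5 SD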
#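 Assay system: CHO-K1 cells stably expressing KCNQ1. Medium: assay buffer for compound exposure, DMSO matched across wells. Timing: 37 °C overnight plating, 90-min dark dye load, 20-min compound pretreatment. Signal: kinetic FluxOR fluorescence, 10 s baseline plus 110 s post-stimulus.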
# KCNK3 inh – human KCNK3 channel inhibition, primary screen; CHO-KCNK3 thallium flux, FluxOR fluorescence; active compounds read low; B-score at 10 µM; 340,000 compounds, 0.84% hits;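 active = B-score under library mean minus 4 SD, starting fluorescence ratio at most library mean plus 5 SD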;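 note: more negative B-score means stronger inhibition of thallium flux through KCNK3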
# Target sequence (O14649 whole entry, looked up): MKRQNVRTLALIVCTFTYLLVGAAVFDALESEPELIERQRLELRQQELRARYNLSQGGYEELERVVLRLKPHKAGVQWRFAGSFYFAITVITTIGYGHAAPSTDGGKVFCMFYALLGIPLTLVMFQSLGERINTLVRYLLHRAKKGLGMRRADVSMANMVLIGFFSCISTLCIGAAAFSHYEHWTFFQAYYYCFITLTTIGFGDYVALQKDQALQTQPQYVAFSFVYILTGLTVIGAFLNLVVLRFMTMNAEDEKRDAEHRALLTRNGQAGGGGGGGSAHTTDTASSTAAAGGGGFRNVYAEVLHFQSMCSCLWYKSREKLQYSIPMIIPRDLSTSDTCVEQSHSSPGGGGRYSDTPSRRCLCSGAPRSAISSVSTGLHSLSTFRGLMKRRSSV
# hERG protect – shields human hERG channel from block by proarrhythmic agents | Q12809 | CHO-hERG, FluxOR thallium flux, dofetilide IC70 present | activation (rescue from dofetilide block), less the hit threshold, % at 10 µM | 310,000 compounds, 0.51% hits;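 active = activation above the mean of controls blocked by dofetilide plus 5 SD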;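 note: thallium influx through hERG after potassium depolarization seen as dye fluorescence rise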
# Kir21 block – inhibitors of mouse Kir2.1 inward-rectifier potassium channel | HEK293-Kir2.1, FluxOR thallium flux fluorescence; active compounds read low | 310,000 compounds, 0.85% hits | B-score at 10 µM;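 active = fluorescence ratio B-score at or below minus 3 SD of library scores, with starting-brightness B-score within 2 SD, cut at about -4.2 in these data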;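 note: channel flux triggered by added potassium and thallium sulfate stimulus; B-score of peak minus minimum fluorescence over baseline after thallium stimulus; more negative B-score means stronger Kir2.1 block with less thallium influx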
# KCNK9 inh-1 – human KCNK9 channel inhibition; HEK293 KCNK9, FluxOR thallium flux fluorescence; active compounds read low; Q9NPC2; B-score at 10 µM; 310,000 compounds, 1.2% hits;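 active = ratio B-score over 3 SD below the library mean, with starting fluorescence within 5 SD of its mean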;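 note: negative B-score means less thallium flux so channel inhibition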
# KCNQ1 block – inhibitors of human KCNQ1 potassium channel. CHO-K1 KCNQ1, FluxOR thallium flux fluorescence; active compounds read high. P51787. AID 2642. B-score at 10 µM. 310,000 compounds, 1.3% hits;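 active = compounds whose thallium flux B-score, printed positive for inhibition, exceeds three library SD while starting fluorescence stays within three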;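 note: channel opened by potassium depolarization with thallium stimulus after 20 min compound exposure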
# hERG inh – blocks human hERG, in counter-screen for Kir2.1 inhibitors; shares compounds with Kir21 block; hERG-expressing cells, thallium flux; inhibition, % at 10 µM; 320 compounds, 20% hits;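 note: host cells are CHO cells stably expressing hERG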
# KCNK9 inh-2 – human KCNK9 off-target activity of Kir2.1 blockers | shares compounds with Kir21 block | KCNK9-expressing cells, ion flux inhibition | inhibition, % at 10 µM | 320 compounds, 5% hits | AID 2329
# Kir2-1 patch inh – mouse Kir2.1 inward rectifier channel inhibition; shares compounds with Kir21 block; Kir2.1 cells, automated patch-clamp current inhibition; inhibition, % at 25 µM; 320 compounds, 71% hits
# KCNK9 inh conf – confirmation of human KCNK9 potassium channel inhibitors; shares compounds with KCNK9 inh-1; inhibition, % at 10 µM; 4,900 compounds, 43% hits; AID 492992; HEK293 KCNK9 cells, FluxOR thallium flux fluorescence;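 active = thallium signal inhibited by more than 5 SD of the compound-free buffer control wells, on both duplicate plates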
# Kir2-1 spec – mouse Kir2.1 off-target activity of KCNK9 modulators; Kir2.1 cells, FluxOR thallium flux fluorescence; inhibition, % at 10 µM; AID 492993; shares compounds with KCNK9 inh-1; 4,900 compounds, 4% hits;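 active = thallium signal drop more than 5 SD beyond the mean of the no-compound control wells, seen in both duplicate plates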;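 note: signal is fluorescence rise after thallium addition divided by baseline fluorescence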
# HEK293 Tl ctr – non-induced cell nonspecific activity of KCNK9 modulators. shares compounds with KCNK9 inh-1. non-induced KCNK9-HEK293, FluxOR thallium flux. inhibition, % at 10 µM. 4,900 compounds, 40% hits;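 active = thallium signal drop beyond 5 SD of the untreated control mean, on both duplicate plates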
# Hits are given with their value; . = inactive; / = not tested or not shown. Unless noted, the rule behind the calls is not given here.
SMILES,KCNQ1 pot,KCNK3 inh,hERG protect,Kir21 block,KCNK9 inh-1,KCNQ1 block,hERG inh,KCNK9 inh-2,Kir2-1 patch inh,others
CSc1ccc(CNCC(O)c2ccccc2)cc1 (stereo not drawn),.,.,.,-6.2,.,.,.,.,54%,
CN(C)CC/C=C1\c2ccccc2Sc2ccc(Cl)cc21,.,.,.,-8.09,.,.,58.0%,.,28.4%,KCNK9 inh conf=.;Kir2-1 spec=59.0%;HEK293 Tl ctr=.
O=C(O)CCC(=O)c1ccc2c(c1)OCCO2,.,.,.,.,.,.,/,/,/,
CN(Cc1cnn(C)c1)C(=O)c1cc(COc2c(F)cccc2F)on1,.,.,.,.,.,.,/,/,/,
Cc1cc(SCC(=O)OCC(=O)N2CCCC2=O)c(C)cc1Br,.,.,.,.,.,.,.,.,.,
Cc1cc(C)c(OCCCCN(C)Cc2ccccc2)c(C)c1,.,.,.,-7.8,.,.,.,.,36%,
CCOC(=O)C1(Cc2ccccc2)CCN(Cc2cccn2-c2nccs2)CC1,.,.,.,.,.,.,/,/,/,KCNK9 inh conf=.;Kir2-1 spec=.;HEK293 Tl ctr=.
CCOC(=O)c1ccc(CN(Cc2ccccc2)S(=O)(=O)c2cccc([N+](=O)[O-])c2)cc1,.,.,.,.,.,.,/,/,/,
Cc1ccc(OCC(O)CNCc2ccc(F)cc2)cc1 (stereo not drawn),.,.,.,-8.84,.,.,.,.,77.2%,
Cc1ccc(/C(=N/Nc2nc3ccccc3s2)C2=C(O)c3ccccc3C2=O)cc1,.,.,.,.,.,10,.,.,.,
CCOc1cc(S(=O)(=O)NCc2ccc3c(c2)OCO3)c(C)cc1C,.,.,.,-6.58,.,.,.,.,10.5%,
N#C/C(=C\c1ccc(O)cc1)C(=O)N1CCCC1,.,.,.,.,.,.,/,/,/,
C=CCN1C(=O)/C(=C\C=C2\N(C)c3ccccc3C2(C)C)SC1=S,.,.,.,.,.,.,/,/,/,
COc1ccc(C(CCNC(C)c2ccccc2)C(C)C)cc1 (stereo not drawn),.,.,.,-10.6,.,.,.,.,2.7%,
COc1ccc(CCN(C)C(=O)c2oc3ccccc3c2C)cc1OC,.,.,.,-6.5,.,.,.,.,61%,
O=C(CCNS(=O)(=O)c1ccc(Br)cc1)NCc1ccco1,.,.,.,.,.,.,/,/,/,
O=C(COc1ccccc1CNCc1ccccc1)Nc1ccccc1,.,.,.,-10,.,.,49%,.,43%,
COc1ccc(CN2CCC(C(=O)c3ccc(F)cc3)CC2)cc1,.,.,.,-7.96,.,.,58.0%,.,63.1%,
CCOC(=O)c1c(NC(=O)CSc2nnc(-c3c[nH]c4ccccc34)n2CCOC)sc2c1CCCCC2,.,.,.,.,.,.,/,/,/,
NC(N)=N/N=C/c1cc([N+](=O)[O-])ccc1O,.,.,.,.,.,.,/,/,/,
Cc1ccc(-n2c(C)c(C)c3c(N)ncnc32)cc1,.,.,.,.,.,.,/,/,/,
CCOCC(=O)Nc1cc(C(=O)OC)cc(C(=O)OC)c1,.,.,.,.,.,.,/,/,/,
O=C(c1ccccc1)n1ccc(-c2cnc(-c3ccccc3)s2)n1,.,.,.,.,.,.,/,/,/,
CC(CCc1ccc(O)cc1)NC1c2ccccc2-c2ccccc21 (stereo not drawn),.,.,.,-14.5,.,.,60.0%,.,.,
c1cc(CN2CCCCC2)cc(OCCCNc2nc3ccccc3s2)c1,.,.,.,-7.3,.,.,.,.,48%,
SMILES,KCNQ1 pot,KCNK3 inh,hERG protect,Kir21 block,KCNK9 inh-1,KCNQ1 block,hERG inh,KCNK9 inh-2,Kir2-1 patch inh,others
C(=C\c1ccccc1)/CN1CCN(Cc2nc(Cc3ccccc3)no2)CC1,.,.,.,.,.,.,/,/,/,KCNK9 inh conf=.;Kir2-1 spec=.;HEK293 Tl ctr=.
COc1ccc([C@H]2/C=C\CN(S(=O)(=O)c3ccc4ccccc4c3)[C@@H](C)C(=O)N2Cc2ccc(F)cc2)cc1,.,.,.,.,-7.8,.,/,/,/,
CN1CCC(N(C)C(=O)c2cc(=O)c3ccccc3o2)CC1,.,.,.,.,.,.,.,.,.,
CCN(CC)S(=O)(=O)c1ccc(OC)c(NC(=O)c2cc([N+](=O)[O-])ccc2Cl)c1,.,.,.,.,.,.,/,/,/,
N#CC1=C(N)SC(N)=C(C#N)C1c1ccc([N+](=O)[O-])cc1,.,.,.,.,.,.,/,/,/,KCNK9 inh conf=.;Kir2-1 spec=.;HEK293 Tl ctr=.
C=C1CCN([C@@H](CC(C)C)C(=O)Nc2nc3ccc(Cl)cc3s2)S(=O)(=O)c2ccccc21,.,.,.,.,.,.,/,/,/,
CCN(c1ccccc1)S(=O)(=O)c1ccc(F)cc1,.,.,.,-6.17,.,.,.,.,37.1%,
Cc1cccc(CN2CCN(C(=O)c3cccc4ccccc34)CC2)c1,.,.,.,.,.,.,/,/,/,KCNK9 inh conf=.;Kir2-1 spec=.;HEK293 Tl ctr=.
COc1ccc(CCNCC(O)COc2ccc(OC)cc2C(C)(C)C)cc1 (stereo not drawn),.,.,.,-6.19,.,.,61.0%,.,.,
CCN(CC)CCCN(C(=O)c1ccc(OC)cc1)c1nc(-c2ccc(OC)cc2)cs1,.,.,.,-6.1,.,.,.,.,.,
CCNCc1cc(Cl)c(OCc2ccccc2)c(OCC)c1,.,.,.,-7,.,.,.,.,47%,
COc1ccc(NS(=O)(=O)c2cc(NC(=O)C3CC3)ccc2N2CCCCC2)cc1,.,.,.,.,.,.,/,/,/,
c1cc(C2CCN(Cc3nc(-c4ccc5c(c4)OCO5)no3)CC2)ccn1,.,.,.,.,.,.,/,/,/,
COc1cc(CNCCc2ccc(F)cc2)ccc1OCc1ccc(Cl)nc1,.,.,.,-8.19,.,.,59.0%,.,56.2%,
Cn1c(=O)[nH]c(=O)c2c1nc(N1CCN(c3cccc(Cl)c3)CC1)n2CCCc1ccccc1,.,/,.,.,.,.,/,/,/,
O=C(Nc1nccs1)c1c(O)c2c([nH]c1=O)CCCC2,.,.,.,.,.,.,/,/,/,

# High-throughput results deposited in PubChem by Johns Hopkins Ion Channel Center.
